In ChEMBL document CHEMBL4251593, “Nontoxic combretafuranone analogues with high in vitro antibacterial activity” (Eur J Med Chem, 2018):
Converted amounts (≈) assume the structure as drawn.

What was measured:
Staphylococcus aureus [1] = experiment: Antibacterial activity against Staphylococcus aureus ATCC 6538 after 24 hrs by microdilution assay; format: functional; settings: ATCC 6538, 24 h
PC-3 [2] = experiment: Induction of apoptosis in human PC3 cells assessed as caspase 3/7 activity after 24 hrs by caspase-glo luminescent assay; format: cell-based; settings: PC-3, 24 h
Outline: (§1)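 Cells were seeded at 500 per well in their growth media and exposed to 12 concentrations from 40 µM to 1 nM, delivered from DMSO, in triplicate. After 24 h, caspase-3/7 activity was read by Caspase-Glo luminescence. Data were normalized and ED50 was fitted by variable-slope nonlinear regression.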

[3] = tested on: Staphylococcus epidermidis; experiment: Antibacterial activity against Staphylococcus epidermidis HK6966/08 clinical isolate after 24 hrs by microdilution assay; format: functional; settings: HK6966/08, 24 h
PC-3 [4] = experiment: Cytotoxicity against human PC3 cells assessed as reduction in cell viability after 48 hrs by ATPlite-based luminescent assay; settings: PC-3, 48 h
Outline: (§2)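 Cells were grown […] with 10% FBS, glutamax, NEAA and pen/strep at 37 °C, 5% CO2. Media were DMEM for RPE-1, HepG2 and BJ (BJ plus 10 ng/ml bFGF), F-12K for PC3, and IMDM for K562/HL-60. Cells were seeded at 500 per well and dosed from DMSO at 12 concentrations, 40 µM to 1 nM, in triplicate. After 48 h, intracellular ATP was read by luminescence. ED50 was obtained by variable-slope nonlinear regression.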

K562 [5] = experiment: Cytotoxicity against human K562 cells assessed as reduction in cell viability after 48 hrs by ATPlite-based luminescent assay; settings: K562, 48 h; outline: as §2
Pseudomonas aeruginosa [6] = experiment: Antibacterial activity against Pseudomonas aeruginosa ATCC 9027 after 48 hrs by microdilution assay; format: functional; settings: ATCC 9027, 48 h
Outline: (§3)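 Broth microdilution in Mueller-Hinton medium buffered to pH 7.4 (±0.2), with DMSO as diluent at no more than 2% final. Compounds were tested as 2-fold serial dilutions from 2000 to 0.488 µmol/l. The inoculum was 0.5 McFarland (1.5×10^8 cfu/ml). Plates were held at 37 °C and read visually at 24 and 48 h. MIC was taken as 95% growth inhibition versus control, determined twice in duplicate.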

Enterococcus sp. [7] = experiment: Antibacterial activity against Enterococcus sp. HK14365/08 clinical isolate after 24 hrs by microdilution assay; format: functional; settings: HK14365/08, 24 h
Klebsiella pneumoniae [8] = experiment: Antibacterial activity against Klebsiella pneumoniae HK14368/08 clinical isolate after 48 hrs by microdilution assay; format: functional; settings: HK14368/08, 48 h
TERT-RPE1 [9] = experiment: Cytotoxicity against human RPE1 cells assessed as reduction in cell viability after 48 hrs by ATPlite-based luminescent assay; settings: RPE-1, 48 h; outline: as §2
Klebsiella pneumoniae [10] = experiment: Antibacterial activity against Klebsiella pneumoniae HK11750/08 clinical isolate after 24 hrs by microdilution assay; format: functional; settings: HK11750/08, 24 h
Escherichia coli [11] = experiment: Antibacterial activity against Escherichia coli ATCC 8739 after 48 hrs by microdilution assay; format: functional; settings: ATCC 8739, 48 h; outline: as §3
HepG2 [12] = experiment: Cytotoxicity against human HepG2 cells assessed as reduction in cell viability after 48 hrs by ATPlite-based luminescent assay; settings: HepG2, 48 h; outline: as §2
MCF7 = experiment: Cytotoxicity against human MCF7 cells assessed as reduction in cell viability after 48 hrs by ATPlite-based luminescent assay; settings: MCF7, 48 h
BJ = experiment: Cytotoxicity against human BJ cells assessed as reduction in cell viability after 48 hrs by ATPlite-based luminescent assay; outline: as §2
Staphylococcus aureus [13] = experiment: Antibacterial activity against Staphylococcus aureus ATCC 6538 after 48 hrs by microdilution assay; format: functional; settings: ATCC 6538, 48 h
[14] = tested on: Staphylococcus epidermidis; experiment: Antibacterial activity against Staphylococcus epidermidis HK6966/08 clinical isolate after 48 hrs by microdilution assay; format: functional; settings: HK6966/08, 48 h
Escherichia coli [15] = experiment: Antibacterial activity against Escherichia coli ATCC 8739 after 24 hrs by microdilution assay; format: functional; settings: ATCC 8739, 24 h; outline: as §3
Staphylococcus aureus [16] = experiment: Antibacterial activity against methicillin-resistant Staphylococcus aureus HK5996/08 clinical isolate after 24 hrs by microdilution assay; format: functional; settings: HK5996/08, 24 h
K562 [17] = experiment: Induction of apoptosis in human K562 cells assessed as caspase 3/7 activity after 24 hrs by caspase-glo luminescent assay; format: cell-based; settings: K562, 24 h; outline: as §1
Klebsiella pneumoniae [18] = experiment: Antibacterial activity against Klebsiella pneumoniae HK14368/08 clinical isolate after 24 hrs by microdilution assay; format: functional; settings: HK14368/08, 24 h
HL-60 [19] = experiment: Induction of apoptosis in human HL60 cells assessed as caspase 3/7 activity after 24 hrs by caspase-glo luminescent assay; format: cell-based; settings: HL-60, 24 h; outline: as §1
TERT-RPE1 [20] = experiment: Induction of apoptosis in human RPE1 cells assessed as caspase 3/7 activity after 24 hrs by caspase-glo luminescent assay; format: cell-based; settings: RPE-1, 24 h; outline: as §1
Klebsiella pneumoniae [21] = experiment: Antibacterial activity against Klebsiella pneumoniae HK11750/08 clinical isolate after 48 hrs by microdilution assay; format: functional; settings: HK11750/08, 48 h
HL-60 [22] = experiment: Cytotoxicity against human HL60 cells assessed as reduction in cell viability after 48 hrs by ATPlite-based luminescent assay; settings: HL-60, 48 h; outline: as §2
HepG2 [23] = experiment: Induction of apoptosis in human HepG2 cells assessed as caspase 3/7 activity after 24 hrs by caspase-glo luminescent assay; format: cell-based; settings: HepG2, 24 h; outline: as §1
Pseudomonas aeruginosa [24] = experiment: Antibacterial activity against Pseudomonas aeruginosa ATCC 9027 after 24 hrs by microdilution assay; format: functional; settings: ATCC 9027, 24 h; outline: as §3
Staphylococcus aureus [25] = experiment: Antibacterial activity against methicillin-resistant Staphylococcus aureus HK5996/08 clinical isolate after 48 hrs by microdilution assay; format: functional; settings: HK5996/08, 48 h
Enterococcus sp. [26] = experiment: Antibacterial activity against Enterococcus sp. HK14365/08 clinical isolate after 48 hrs by microdilution assay; format: functional; settings: HK14365/08, 48 h

Compound	MIC95 (Staphylococcus aureus [1]) [µM]	IC50 (PC-3 [2]) [µM]	MIC95 [3] [µM]	IC50 (PC-3 [4]) [µM]	IC50 (K562 [5]) [µM]	MIC95 (Pseudomonas aeruginosa [6]) [µM]	MIC95 (Enterococcus sp. [7]) [µM]	MIC95 (Klebsiella pneumoniae [8]) [µM]	IC50 (TERT-RPE1 [9]) [µM]	MIC95 (Klebsiella pneumoniae [10]) [µM]	MIC95 (Escherichia coli [11]) [µM]	IC50 (HepG2 [12]) [µM]	IC50 (MCF7) [µM]	IC50 (BJ) [µM]	MIC95 (Staphylococcus aureus [13]) [µM]	IC50 (K562 [17]) [µM]	IC50 (HL-60 [19]) [µM]	IC50 (TERT-RPE1 [20]) [µM]	IC50 (HL-60 [22]) [µM]	IC50 (HepG2 [23]) [µM]	other results
Cc1ccc(C2=C(c3cccc(Cl)c3)C(=O)OC2)cc1	1.95 (≈ 0.555 µg/mL)	> 40	15.6 (≈ 4.45 µg/mL)	> 40	0.21	> 500	> 500	> 500	0.88	> 500	> 500	> 40	> 40	> 40	1.95 (≈ 0.555 µg/mL)	> 40	> 40	> 40	0.48	> 40	MIC95 [14]: 15.6 µM (≈ 4.45 µg/mL); MIC95 (Escherichia coli [15]): > 500 µM; MIC95 (Staphylococcus aureus [16]): 15.6 µM (≈ 4.45 µg/mL); MIC95 (Klebsiella pneumoniae [18]): > 500 µM; MIC95 (Klebsiella pneumoniae [21]): > 500 µM; MIC95 (Pseudomonas aeruginosa [24]): > 500 µM; MIC95 (Staphylococcus aureus [25]): 15.6 µM (≈ 4.45 µg/mL); MIC95 (Enterococcus sp. [26]): > 500 µM
O=C1OCC(c2ccc(O)c(O)c2)=C1c1ccc(O)cc1	250 (≈ 71.1 µg/mL)	> 40	250 (≈ 71.1 µg/mL)	> 40	16.2	> 500	500 (≈ 142 µg/mL)	> 500	> 40	> 500	> 500	> 40	> 40	> 40	500 (≈ 142 µg/mL)	> 40	> 40	> 40	> 40	> 40	MIC95 [14]: 500 µM (≈ 142 µg/mL); MIC95 (Escherichia coli [15]): > 500 µM; MIC95 (Staphylococcus aureus [16]): 250 µM (≈ 71.1 µg/mL); MIC95 (Klebsiella pneumoniae [18]): > 500 µM; MIC95 (Klebsiella pneumoniae [21]): > 500 µM; MIC95 (Pseudomonas aeruginosa [24]): > 500 µM; MIC95 (Staphylococcus aureus [25]): 500 µM (≈ 142 µg/mL); MIC95 (Enterococcus sp. [26]): 500 µM (≈ 142 µg/mL)
Cc1ccc(C2=C(c3ccc(Cl)c(Cl)c3)C(=O)OC2)cc1		> 40		> 40	0.12				0.54			> 40	15.4	> 40		> 40	0.54	3.5	0.23	> 40	
COc1ccc(C2=C(c3ccc(OC)c(OC)c3)C(CO)(CO)OC2=O)cc1	> 500	> 40	250 (≈ 96.6 µg/mL)	> 40	> 40	> 500	> 500	> 500	> 40	> 500	> 500	> 40	> 40	> 40	> 500	> 40	> 40	> 40	> 40	> 40	MIC95 [14]: 250 µM (≈ 96.6 µg/mL); MIC95 (Escherichia coli [15]): > 500 µM; MIC95 (Staphylococcus aureus [16]): 500 µM (≈ 193 µg/mL); MIC95 (Klebsiella pneumoniae [18]): > 500 µM; MIC95 (Klebsiella pneumoniae [21]): > 500 µM; MIC95 (Pseudomonas aeruginosa [24]): > 500 µM; MIC95 (Staphylococcus aureus [25]): 500 µM (≈ 193 µg/mL); MIC95 (Enterococcus sp. [26]): > 500 µM
O=C1OCC(c2ccc(C(F)(F)F)cc2)=C1c1ccc(Br)cc1	62.5 (≈ 23.9 µg/mL)	> 40	125 (≈ 47.9 µg/mL)	> 40	> 40	> 500	> 500	> 500	16.4	> 500	> 500	11.4	6.37	> 40	62.5 (≈ 23.9 µg/mL)	> 40	> 40	> 40	> 40	> 40	MIC95 [14]: 125 µM (≈ 47.9 µg/mL); MIC95 (Escherichia coli [15]): > 500 µM; MIC95 (Staphylococcus aureus [16]): 62.5 µM (≈ 23.9 µg/mL); MIC95 (Klebsiella pneumoniae [18]): > 500 µM; MIC95 (Klebsiella pneumoniae [21]): > 500 µM; MIC95 (Pseudomonas aeruginosa [24]): > 500 µM; MIC95 (Staphylococcus aureus [25]): 62.5 µM (≈ 23.9 µg/mL); MIC95 (Enterococcus sp. [26]): > 500 µM
COc1ccc(C2=C(c3ccc(OC)c(OC)c3)COC2=O)cc1	> 125	> 40	> 125	15.9	> 40	> 125	> 125	> 125	> 40	> 125	> 125	> 40	> 40	> 40	> 125	> 40	> 40	> 40	> 40	> 40	MIC95 [14]: > 125 µM; MIC95 (Escherichia coli [15]): > 125 µM; MIC95 (Staphylococcus aureus [16]): > 125 µM; MIC95 (Klebsiella pneumoniae [18]): > 125 µM; MIC95 (Klebsiella pneumoniae [21]): > 125 µM; MIC95 (Pseudomonas aeruginosa [24]): > 125 µM; MIC95 (Staphylococcus aureus [25]): > 125 µM; MIC95 (Enterococcus sp. [26]): > 125 µM
CC[C@@]1(O)C(=O)OCc2c1cc1n(c2=O)Cc2cc3ccccc3nc2-1 [CAMPTOTHECIN]		> 40		0.4	0.09				> 40			0.43	0.34	> 40		0.711	0.07	27.2	0.02	4.37	
